Assay results published in ChEMBL document CHEMBL5356984 (RSC Med Chem, 2023).
Calls of active or inactive are those of the source. The rule behind the calls is not given here.

How the values were obtained:
[1] = system: MCF7; test: Effect on AKT level in human MCF7 cells at 5 to 20 uM incubated for 48 hrs by Western blot analysis; assay type: functional, cell-based; details: dose 5-20 µM
How it was run: (§1)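 Cells exposed 48 h (DMSO vehicle control); trypsinized, lysed in RIPA with phosphatase/protease inhibitors; 20 μg protein on SDS-PAGE, blotted, blocked 5% milk 1 h; primary antibodies 1:1000 overnight at 4 °C, GAPDH 1:10000 as loading control; HRP secondary 1:1000–1:5000; ECL detection.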

[2] = system: SK-BR-3; test: Induction of apoptosis in human SK-BR-3 cells assessed as late apoptotic cells at 20 uM incubated for 36 hrs by Annexin V/PI staining based flow cytometry (reference value: 4.95 %); assay type: functional
[3] = system: SK-BR-3; test: Induction of apoptosis in human SK-BR-3 cells assessed as viable cells at 5 uM incubated for 36 hrs by Annexin V/PI staining based flow cytometry (reference value: 90.4 %); assay type: functional; details: read-out: Activity
[4] = system: MCF7; test: Induction of apoptosis in human MCF7 cells assessed as viable cells at 20 uM incubated for 36 hrs by Annexin V/PI staining based flow cytometry (reference value: 90.5 %); assay type: functional; details: read-out: Activity
[5] = system: MDA-MB-468; test: Antiproliferative activity against human MDA-MB-468 cells assessed as inhibition of cell viability measured after 48 hrs by MTT assay; assay type: functional, cell-based; details: MDA-MB-468, 48 h
How it was run: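 MTT cell viability read-out; IC50 obtained by non-linear regression of concentration–response data; values are mean ± SD of three independent experiments.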

[6] = system: MCF7; test: Induction of apoptosis in human MCF7 cells assessed as early apoptotic cells at 5 uM incubated for 36 hrs by Annexin V/PI staining based flow cytometry (reference value: 1.13 %); assay type: functional
[7] = system: SK-BR-3; test: Induction of apoptosis in human SK-BR-3 cells assessed as increase in cleaved pro-caspase-3 level at 10 to 20 uM incubated for 48 hrs by Western blot analysis; assay type: functional, cell-based; details: dose 10-20 µM; how it was run: as §1
[8] = system: SK-BR-3; test: Induction of apoptosis in human SK-BR-3 cells assessed as viable cells at 20 uM incubated for 36 hrs by Annexin V/PI staining based flow cytometry (reference value: 90.4 %); assay type: functional; details: read-out: Activity
[9] = Thermal stability of compound in boiling toluene at 120 degreeC assessed as time taken for compound decomposition at 1 mg/ml by HPLC analysis; assay type: physicochemical; details: read-out: T50
[10] = system: SK-BR-3; test: Effect on HSP70 level in human SK-BR-3 cells at 10 uM incubated for 36 hrs by DAPI staining based immunofluorescence analysis; assay type: functional, cell-based
How it was run: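 Cells treated 36 h with DMSO vehicle control, then fixed with 4% paraformaldehyde 15 min, permeabilized with 0.2% Triton X-100 5 min, blocked with 3% BSA 15 min; primary antibody then fluorescent secondary antibody, each 1 h at room temperature; HSP70 green, HSF-1 red, nuclei DAPI; imaged by fluorescence microscopy.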

[11] = system: SK-BR-3; test: Induction of apoptosis in human SK-BR-3 cells assessed as early apoptotic cells at 10 uM incubated for 36 hrs by Annexin V/PI staining based flow cytometry (reference value: 2.73 %); assay type: functional
[12] = system: MCF7; test: Induction of apoptosis in human MCF7 cells assessed as increase in cleaved pro-caspase-8 level at 10 to 20 uM incubated for 48 hrs by Western blot analysis; assay type: functional, cell-based; details: dose 10-20 µM; how it was run: as §1

IC50 [5]: 8.16 µM | half-life at 1 mg/ml [9]: > 12 h
Compound: CN1CCN(/C=C/C(=O)/C=C/c2cccc(O[Si](C)(C)C(C)(C)C)c2)CC1
Activity [1]: inactive | Activity [2]: 30.7% | viability at 5 µM [3]: 89.6% | viability at 20 µM [4]: 51.7% | Activity [6]: 1.58% | Activity [7]: Active | viability at 20 µM [8]: 18.5% | Activity [10]: inactive | Activity [11]: 3.01% | Activity [12]: Active
